Source: ChEMBL document CHEMBL4808188, “Development of BET inhibitors as potential treatments for cancer: A search for structural diversity” (Bioorg Med Chem Lett, 2021)
In brackets after ≈: the same amount, converted by molar mass.

What was measured:
[1] = Antitumor activity against human JJN-3R cells xenografted in mouse assessed as tumor growth inhibition at 1 mg/kg, po qd administered for 7 days beginning 8 days after tumor-cell implantation; assay type: functional; settings: 168 h, time 7 day, read-out: TGI
Method in brief: (§1)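 JJN3R multiple myeloma xenograft in mice. Oral dosing once daily for 7 days began 8 days after tumor-cell implantation, on established tumors. Read-out was % tumor growth inhibition, and the minimum efficacious dose was identified.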

[2] = target: T1, Bromodomain-containing protein 4 (Homo sapiens, UniProt O60885); experiment: Inhibition of BRD4 (unknown origin)
Method in brief: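 BRD4 binding assay; IC50 in nM, reported as mean ± SEM.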

[3] = Antiproliferative activity against Velcade-resistant human JJN-3R cells assessed as reduction in cell viability; assay type: functional, cell-based
Method in brief: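 Multiple myeloma cell proliferation assay in the Velcade-resistant JJN3R line; IC50 taken from proliferation.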

[4] = AUC (0 to 24 hrs) in mouse at 3 mg/kg, po measured for 24 hrs; assay type: ADME, organism-based; parameters: route oral, time 24 hrs, dose 3 mg/kg; settings: in vivo
[5] = Metabolic stability in rat liver microsomes assessed as half life measured upto 120 mins; assay type: ADME, Microsome
[6] = target: T1, Bromodomain-containing protein 4; experiment: Inhibition of BRD4 (unknown origin) assessed as reduction in c-Myc expression
Method in brief: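 Functional c-Myc assay with MYC expression as the read-out; IC50 in nM, reported as mean ± SEM.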

[7] = Metabolic stability in monkey liver microsomes assessed as half life measured upto 120 mins; assay type: ADME, Macaca mulatta, Microsome; settings: rhesus monkey
[8] = Antitumor activity against human JJN-3R cells xenografted in po dosed mouse assessed as tumor growth inhibition administered qd for 7 days beginning 8 days after tumor-cell implantation; assay type: functional; settings: 168 h, time 7 day, read-out: MED; method in brief: as §1
[9] = Protein binding in human serum assessed as free fraction; assay type: ADME, cell-free
[10] = Metabolic stability in mouse liver microsomes assessed as half life measured upto 120 mins; assay type: ADME, Microsome
[11] = Solubility of the compound in phosphate buffer at pH 6.5; assay type: physicochemical
Method in brief: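 Solubility measured in 50 mM phosphate buffer at pH 6.5; reported in µg/mL.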

[12] = Metabolic stability in dog liver microsomes assessed as half life measured upto 120 mins; assay type: ADME, Canis lupus familiaris, Microsome; settings: for half-life: liver microsomes
[13] = Permeability of the compound at pH 7.4 by PAMPA; assay type: ADME; settings: read-out: permeability
Method in brief: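 PAMPA run at pH 7.4; permeability reported in nm/sec.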

[14] = Metabolic stability in human liver microsomes assessed as half life measured upto 120 mins; assay type: ADME, Microsome
[15] = Antitumor activity against human JJN-3R cells xenografted in mouse assessed as tumor growth inhibition at 2 mg/kg, po qd administered for 7 days beginning 8 days after tumor-cell implantation; assay type: functional; settings: 168 h, time 7 day, read-out: TGI; method in brief: as §1
[16] = Antitumor activity against human JJN-3R cells xenografted in mouse assessed as tumor growth inhibition at 4 mg/kg, po qd administered for 7 days beginning 8 days after tumor-cell implantation; assay type: functional; settings: 168 h, time 7 day, read-out: TGI; method in brief: as §1

[2H]C([2H])([2H])c1nnn(C)c1-c1cnc2c3ccc(C(C)(C)O)c(F)c3n([C@H](c3ncccc3F)C3CCOCC3)c2c1
inhibition in vivo at 1 mg/kg [1]: 91%
IC50 [2]: 0.6 nM
IC50 [3]: 1.7 nM
AUC(0-t) at 24 h [4]: 10.9 µM·h
half-life [5]: 47 min
IC50 [6]: 0.9 nM
half-life [7]: 22 min
minimal effective dose [8]: 1 mg/kg
fraction unbound [9]: 0.06
half-life [10]: 16 min
solubility [11]: 91 µg/mL (≈ 170 µM)
half-life [12]: 37 min
Papp [13]: 42 ×10⁻⁶ cm/s
half-life [14]: 75 min

[2H]C([2H])([2H])c1nnn(C)c1-c1cnc2c3ccc(C(C)(C)O)cc3n([C@H](c3ncccc3F)C3CCOCC3)c2c1
IC50 [2]: 0.9 nM
IC50 [3]: 3.6 nM
half-life [5]: 48 min
IC50 [6]: 1 nM
half-life [7]: 22 min
fraction unbound [9]: 0.04
half-life [10]: 24 min
half-life [12]: 36 min
Papp [13]: 27 ×10⁻⁶ cm/s
half-life [14]: 79 min

Cc1nnn(C)c1-c1cnc2c3ccc(C(C)(C)O)cc3n(C(c3cnn[nH]3)C3CCOCC3)c2c1 (configuration not stated)
IC50 [2]: 27 nM
IC50 [3]: 710 nM
IC50 [6]: 210 nM
Papp [13]: 12 ×10⁻⁶ cm/s

[2H]C([2H])([2H])c1nnn(C)c1-c1cnc2c3c(F)cc(C(C)(C)O)cc3n([C@H](c3cc(C)on3)C3CCOCC3)c2c1
IC50 [3]: 3.9 nM
half-life [5]: 33 min
IC50 [6]: 2.8 nM
half-life [7]: 34 min
half-life [10]: 17 min
half-life [12]: 71 min
Papp [13]: 41 ×10⁻⁶ cm/s
half-life [14]: 120 min

Cc1cc([C@H](C2CCOCC2)n2c3cc(C(C)(C)O)ccc3c3ncc(-c4c(C)nnn4C)cc32)no1
IC50 [2]: 1.6 nM
IC50 [3]: 11 nM
half-life [5]: 26 min
IC50 [6]: 2.8 nM
half-life [7]: 16 min
half-life [10]: 10 min
half-life [12]: 38 min
Papp [13]: 35 ×10⁻⁶ cm/s
half-life [14]: 61 min

[2H]C([2H])([2H])c1nnn(C)c1-c1cnc2c3cc(F)c(C(C)(C)O)cc3n([C@H](c3ccccc3)C3CCOCC3)c2c1
IC50 [2]: 0.9 nM
IC50 [3]: 6 nM
AUC(0-t) at 24 h [4]: 12.6 µM·h
half-life [5]: 46 min
IC50 [6]: 2 nM
inhibition in vivo at 2 mg/kg [15]: 77%
half-life [7]: 19 min
fraction unbound [9]: 0.01
half-life [10]: 41 min
inhibition in vivo at 4 mg/kg [16]: 78%
solubility [11]: 4 µg/mL (≈ 7.74 µM)
t1/2 ([12]; microsomes, 2 h): 32 min
Papp [13]: 69 ×10⁻⁶ cm/s
half-life [14]: 52 min

[2H]C([2H])([2H])c1nnn(C)c1-c1cnc2c3ccc(C(C)(C)O)cc3n([C@H](c3cc(C)on3)C3CCOCC3)c2c1
IC50 [2]: 1.2 nM
IC50 [3]: 9.9 nM
half-life [5]: 33 min
IC50 [6]: 2.1 nM
half-life [7]: 37 min
fraction unbound [9]: 0.14
half-life [10]: 30 min
half-life [12]: 75 min
Papp [13]: 26 ×10⁻⁶ cm/s
half-life [14]: 64 min

[2H]C([2H])([2H])c1nnn(C)c1-c1cnc2c3ccc(C(C)(C)O)cc3n([C@H](c3ccc(Cl)cn3)C3CCOCC3)c2c1
IC50 [2]: 1 nM
IC50 [3]: 4.8 nM
half-life [5]: 62 min
IC50 [6]: 1.2 nM
half-life [7]: 37 min
fraction unbound [9]: 0.06
half-life [10]: 35 min
inhibition in vivo at 4 mg/kg [16]: 76%
half-life [12]: 61 min
Papp [13]: 61 ×10⁻⁶ cm/s
half-life [14]: 55 min

[2H]C([2H])([2H])c1nnn(C)c1-c1cnc2c3cc(F)c(C(C)(C)O)cc3n([C@H](c3cc(C)on3)C3CCOCC3)c2c1
IC50 [2]: 1.4 nM
IC50 [3]: 14 nM
half-life [5]: 3 min
IC50 [6]: 2.2 nM
half-life [7]: 21 min
half-life [10]: 26 min
half-life [12]: 33 min
Papp [13]: 69 ×10⁻⁶ cm/s
half-life [14]: 54 min

Cc1cc([C@H](C2CCOCC2)n2c3cc(C(C)(C)O)ccc3c3ncc(-c4c(C)nnn4C)cc32)n(C)n1
IC50 [2]: 2.3 nM
IC50 [3]: 55 nM
half-life [5]: 59 min
IC50 [6]: 7.1 nM
half-life [7]: 36 min
half-life [10]: 50 min
half-life [12]: 52 min
Papp [13]: 15 ×10⁻⁶ cm/s
half-life [14]: 83 min

[2H]C([2H])([2H])c1nnn(C)c1-c1cnc2c3ccc(C(C)(C)O)c(F)c3n([C@H](c3cc(C)on3)C3CCOCC3)c2c1
IC50 [2]: 2 nM
IC50 [3]: 13 nM
AUC(0-t) at 24 h [4]: 8.7 µM·h
half-life [5]: 30 min
IC50 [6]: 3.9 nM
half-life [7]: 23 min
minimal effective dose [8]: 4 mg/kg
fraction unbound [9]: 0.16
half-life [10]: 30 min
inhibition in vivo at 4 mg/kg [16]: 71%
solubility [11]: 120 µg/mL (≈ 230 µM)
half-life [12]: 52 min
Papp [13]: 80 ×10⁻⁶ cm/s
half-life [14]: 79 min
